From ChEMBL document CHEMBL1123980, “Serotonergic properties of spiroxatrine enantiomers” (J Med Chem, 1988)

Key:
[1] = molecular target: T1, Adrenergic receptor alpha-1 (Rattus norvegicus, UniProt P15823+P23944+P43140); experiment: Binding affinity against alpha-1 adrenergic receptor of rat was determined using 0.5 nM of [3H]WB-4101 in binding assay; format: protein assay
T1 sequence (P15823 whole entry): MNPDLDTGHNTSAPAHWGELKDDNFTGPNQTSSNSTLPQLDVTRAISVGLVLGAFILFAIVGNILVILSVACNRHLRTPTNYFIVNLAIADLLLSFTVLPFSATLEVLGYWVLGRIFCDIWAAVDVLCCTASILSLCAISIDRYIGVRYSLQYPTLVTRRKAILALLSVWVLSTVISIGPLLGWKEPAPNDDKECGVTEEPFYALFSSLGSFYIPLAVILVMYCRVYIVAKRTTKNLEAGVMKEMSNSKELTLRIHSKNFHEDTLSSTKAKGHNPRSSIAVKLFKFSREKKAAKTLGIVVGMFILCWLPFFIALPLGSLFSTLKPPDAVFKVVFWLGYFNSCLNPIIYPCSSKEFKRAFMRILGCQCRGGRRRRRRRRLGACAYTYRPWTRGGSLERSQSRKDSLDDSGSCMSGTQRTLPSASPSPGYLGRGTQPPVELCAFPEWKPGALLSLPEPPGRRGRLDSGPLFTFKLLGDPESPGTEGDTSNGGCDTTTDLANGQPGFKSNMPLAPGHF
T1 sequence (P23944 whole entry): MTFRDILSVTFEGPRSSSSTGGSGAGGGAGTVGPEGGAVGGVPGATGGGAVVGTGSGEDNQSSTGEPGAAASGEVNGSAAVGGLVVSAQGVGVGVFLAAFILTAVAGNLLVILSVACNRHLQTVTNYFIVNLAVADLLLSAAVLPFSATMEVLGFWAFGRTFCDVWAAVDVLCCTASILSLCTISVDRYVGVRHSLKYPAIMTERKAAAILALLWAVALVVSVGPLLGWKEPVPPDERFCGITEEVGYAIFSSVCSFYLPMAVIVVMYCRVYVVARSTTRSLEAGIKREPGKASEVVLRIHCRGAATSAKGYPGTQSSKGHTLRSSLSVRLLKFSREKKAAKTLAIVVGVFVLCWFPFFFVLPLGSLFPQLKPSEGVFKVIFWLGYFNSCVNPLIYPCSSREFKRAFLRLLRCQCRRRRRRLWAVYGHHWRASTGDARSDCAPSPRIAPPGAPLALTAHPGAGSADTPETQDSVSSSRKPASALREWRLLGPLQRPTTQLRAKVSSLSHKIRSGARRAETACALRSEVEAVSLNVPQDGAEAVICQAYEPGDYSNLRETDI
T1 sequence (P43140 whole entry): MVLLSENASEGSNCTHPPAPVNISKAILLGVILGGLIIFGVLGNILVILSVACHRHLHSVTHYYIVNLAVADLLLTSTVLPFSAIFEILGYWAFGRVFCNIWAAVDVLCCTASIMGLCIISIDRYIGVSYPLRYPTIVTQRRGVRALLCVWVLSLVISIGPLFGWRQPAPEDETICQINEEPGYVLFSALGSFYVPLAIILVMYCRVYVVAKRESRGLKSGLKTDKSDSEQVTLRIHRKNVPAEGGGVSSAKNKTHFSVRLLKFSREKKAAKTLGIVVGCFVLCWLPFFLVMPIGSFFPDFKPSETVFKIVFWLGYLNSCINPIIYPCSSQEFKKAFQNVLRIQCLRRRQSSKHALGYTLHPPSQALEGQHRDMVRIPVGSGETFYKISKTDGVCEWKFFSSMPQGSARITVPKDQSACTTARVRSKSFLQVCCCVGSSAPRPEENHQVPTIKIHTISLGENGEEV
How it was run: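 Washed rat cerebral cortex membranes at 10 mg wet tissue/mL, under the 8-OH-DPAT assay conditions (Tris/CaCl2/pargyline, pH 7.4, 15 min, 37 °C, filtration). Final [3H]WB4101 0.5 nM, with 1 µM 5-HT added to mask 5-HT1A sites. Nonspecific binding with 1 µM prazosin. Apparent Ki from graphical IC50 via Cheng-Prusoff.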

[2] = molecular target: Serotonin 2 (5-HT2) receptor (Rattus norvegicus, UniProt P30994+P08909+P14842); experiment: Binding affinity towards serotonin 5-hydroxytryptamine 2 receptor of rat determined using 0.5 nM of [3H]ketanserin in binding assay; format: protein assay
How it was run: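 0.5 nM [3H]ketanserin in the same buffer, no CaCl2 or pargyline; 15 min at 37 °C; filtration and scintillation counting. Nonspecific binding with 10 µM methysergide. IC50 read graphically and converted to apparent Ki (Cheng-Prusoff).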

[3] = molecular target: 5-hydroxytryptamine receptor 1B (Rattus norvegicus, UniProt P28564); experiment: Binding affinity towards 5-hydroxytryptamine 1B receptor in rat was determined using 50 uL of [125I]ICYP in binding assay
How it was run: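 [125I]ICYP at 150 pM final, in Tris/CaCl2/pargyline medium with 60 µM (-)-isoproterenol to block β-adrenergic sites. 15 min at 37 °C; ice-cold phosphate dilution, GF/B filtration, gamma counting. Nonspecific binding with 10 µM 5-HT.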

[4] = molecular target: T2, 5-hydroxytryptamine receptor 1A (Rattus norvegicus, UniProt P19327); experiment: Binding affinity against 5-hydroxytryptamine 1A receptor of rat was determined using [3H]8-OH-DPAT in binding assay
T2 sequence (P19327 whole entry): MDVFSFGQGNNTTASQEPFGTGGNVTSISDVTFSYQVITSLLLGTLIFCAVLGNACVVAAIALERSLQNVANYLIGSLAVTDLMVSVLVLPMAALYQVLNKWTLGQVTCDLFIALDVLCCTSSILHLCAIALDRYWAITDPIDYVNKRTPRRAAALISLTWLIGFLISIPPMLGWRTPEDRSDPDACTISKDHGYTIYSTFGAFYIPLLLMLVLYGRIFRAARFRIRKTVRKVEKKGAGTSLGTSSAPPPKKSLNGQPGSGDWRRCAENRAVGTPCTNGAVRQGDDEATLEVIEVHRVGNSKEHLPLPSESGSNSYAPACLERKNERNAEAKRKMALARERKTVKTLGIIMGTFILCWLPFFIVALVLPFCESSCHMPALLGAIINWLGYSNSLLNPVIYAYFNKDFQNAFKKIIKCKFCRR
How it was run: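 Rat (male Sprague-Dawley) cerebral cortex membranes, washed 4 times with a 10 min 37 °C preincubation, 10 mg wet tissue/mL. 1 nM [3H]-8-OH-DPAT in 50 mM Tris, 3 mM CaCl2, pargyline, pH 7.4; 15 min, 37 °C; filtration on PEI-treated GF/B filters, scintillation counting. Nonspecific binding with 10 µM 5-HT. IC50 read graphically and converted to apparent Ki (Cheng-Prusoff).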

D(2) dopamine receptor = D(2) dopamine receptor (Rattus norvegicus, UniProt P61169); experiment: Binding affinity against Dopamine receptor D2 of rat was determined using 2 nM of [3H]sulpiride in binding assay
How it was run: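 Striatal membranes from male Sprague-Dawley rats in Tris buffer with 108 mM NaCl, 4.7 mM KCl, 1.3 mM CaCl2, pH 7.4, 4 mg wet tissue/mL. Final [3H]sulpiride 2 nM; incubated 20 min at 37 °C, then vacuum filtration. Specific binding defined with 1 µM spiperone. IC50 read graphically and converted to apparent Ki (Cheng-Prusoff).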

Sequence of 5-hydroxytryptamine receptor 1B (P28564 whole entry): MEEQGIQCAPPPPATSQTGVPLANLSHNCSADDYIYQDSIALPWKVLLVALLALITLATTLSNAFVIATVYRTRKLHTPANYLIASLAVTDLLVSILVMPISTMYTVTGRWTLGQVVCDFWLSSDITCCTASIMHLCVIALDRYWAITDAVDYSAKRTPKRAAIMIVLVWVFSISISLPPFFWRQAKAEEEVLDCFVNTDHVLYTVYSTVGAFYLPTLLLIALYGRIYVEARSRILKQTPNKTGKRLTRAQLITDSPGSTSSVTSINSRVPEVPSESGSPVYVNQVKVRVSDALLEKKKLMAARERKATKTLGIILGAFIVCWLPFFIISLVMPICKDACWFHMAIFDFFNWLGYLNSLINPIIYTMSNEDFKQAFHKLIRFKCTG
Sequence of D(2) dopamine receptor (P61169 whole entry): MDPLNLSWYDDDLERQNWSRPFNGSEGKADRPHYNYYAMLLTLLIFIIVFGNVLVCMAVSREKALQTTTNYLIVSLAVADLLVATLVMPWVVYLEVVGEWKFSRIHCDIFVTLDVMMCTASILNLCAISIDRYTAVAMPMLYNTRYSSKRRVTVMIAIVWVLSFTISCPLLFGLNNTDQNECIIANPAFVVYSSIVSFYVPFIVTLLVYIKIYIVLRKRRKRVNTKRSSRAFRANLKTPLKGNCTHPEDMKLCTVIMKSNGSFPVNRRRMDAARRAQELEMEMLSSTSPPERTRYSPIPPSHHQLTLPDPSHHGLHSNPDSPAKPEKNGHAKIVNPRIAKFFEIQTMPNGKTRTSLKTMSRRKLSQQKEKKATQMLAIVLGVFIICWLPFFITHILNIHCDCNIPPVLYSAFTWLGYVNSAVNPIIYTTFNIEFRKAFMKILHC

Row | Structure (SMILES) | Ki [1] | Ki [2] | Ki [3] | Ki [4] | Ki (D(2) dopamine receptor)
1 | O=C1NCN(c2ccccc2)C12CCN(CC1COc3ccccc3O1)CC2 (stereo in doubt; (+)) [SPIROXATRINE] | 1050 nM | 858 nM | > 10000 nM | 21 nM | 1.45 nM
2 | O=C1NCN(c2ccccc2)C12CCN(CC1COc3ccccc3O1)CC2 (stereo in doubt; (-)) [SPIROXATRINE] | 149 nM | 113 nM | > 10000 nM | 1.9 nM | 0.22 nM
